Test results: PubChem BioAssay
The source made the active and inactive calls.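 How the source made its calls, unless noted: active means inhibition of the reporter signal at or above 50%; inactive means inhibition below 50%.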

Experiments:
[1] = inhibitors of TNFa-induced NFkB p65 translocation, primary screen, imaging, HUVEC, MLSMR starter and 10KST1 sets (AID 438;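 active means inhibition above 20% together with a positive visual image hit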;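 further: compound added about 3h40 before a 20 min TNFalpha stimulation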;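 on inhibition: signal is the nuclear over cytoplasmic p65 intensity ratio per well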); conditions: HUVEC TNFa-induced p65 nuclear translocation; cell count: measured here: nuclei count (cytotoxicity indicator), at 2.08 µM; inhibition: at 2 µM, stronger effect = higher value, 0% TNFa-plus-vehicle, 100% no-TNFa wells
[2] = reduction of polyQ htt aggregates in cells – imaging, exon1htt(103Q)mCFP cells, high-content imaging, primary screen (AID 483;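 active means visual image review flags a hit and inhibition of aggregation exceeds 20%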;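 further: compound exposure lasted 3 days before fixation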;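 on nuclei count: percent of the per-plate median nuclei count of sample wells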); conditions: exon1htt(103Q)mCFP cell line, aggregate imaging, at 2 µM; inhibition of aggregation: stronger effect = higher value; nuclei count: measured here: cell count, toxicity
[3] = endothelial E-selectin expression blockers – imaging, HUVEC, immunofluorescence, MLSMR starter and 10KST1 sets, primary screen (AID 487;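 active means visually confirmed hit in the image check and inhibition above 20%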;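 on inhibition: signal is fraction of cell area covered by stained E-selectin grains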;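 on nuclei count: 100% = median nuclei count of all wells on the same plate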); conditions: HUVEC TNFalpha-induced E-selectin immunofluorescence imaging, at 2 µM; inhibition: stronger effect = higher value; nuclei count: measured here: cell number, toxicity
[4] = biological target: Voltage-gated potassium channel subunit beta-2 (Rattus norvegicus) (UniProt P62483); assay: inhibitors of rat Kvbeta2 reductase activity – biochemical, NADPH fluorescence, primary screen (AID 622;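 active means fluorescence slope higher than the sample average by over 3 SD, cut at about -0.22 in these data, passing the limit was not always enough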;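 further: slope of raw intensity against log time taken from 70 to 1610 s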); conditions: recombinant KvBeta, 4-cyanobenzaldehyde reduction, at 10 µM, stronger effect = higher value
Voltage-gated potassium channel subunit beta-2 (Rattus norvegicus), sequence (P62483 whole entry, looked up): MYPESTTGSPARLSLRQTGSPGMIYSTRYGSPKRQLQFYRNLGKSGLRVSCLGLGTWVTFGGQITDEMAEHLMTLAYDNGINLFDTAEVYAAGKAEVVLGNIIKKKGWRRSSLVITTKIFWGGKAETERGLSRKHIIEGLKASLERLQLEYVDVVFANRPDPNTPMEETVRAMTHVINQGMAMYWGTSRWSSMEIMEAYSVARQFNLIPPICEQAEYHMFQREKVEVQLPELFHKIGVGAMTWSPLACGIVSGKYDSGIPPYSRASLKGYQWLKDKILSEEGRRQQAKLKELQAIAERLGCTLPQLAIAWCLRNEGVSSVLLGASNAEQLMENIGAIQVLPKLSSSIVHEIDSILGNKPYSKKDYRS

[5] = biological target: Voltage-gated potassium channel subunit beta-2 (Rattus norvegicus) (UniProt P62483); assay: enhancers of rat Kvbeta2 NADPH turnover – biochemical, NADPH fluorescence, primary screen (AID 623;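 active means NADPH fluorescence slope more negative than the mean of all samples by about 3 SD, 99.7% confidence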;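 further: fluorescence intensity change per second fitted from 20 to 320 s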); conditions: Recombinant KvBeta, NADPH fluorescence decrease slope, 10 min; at 10 µM; stronger effect = lower value
[6] = biological target: Muscarinic acetylcholine receptor M4 (Homo sapiens) (UniProt P08173); assay: M4-linked GIRK flux change, two-sided – cell-based, HEK293 M4/GIRK, thallium flux, BTC-AM, M4 allosteric agonist project, primary screen (AID 625;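 active means fluorescence slope after compound addition differing from the mean of all tested samples at 99.7% confidence, mostly higher but some lower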;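 further: thallium influx through GIRK channels coupled to M4 in HEK293 cells with BTC-AM dye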); conditions: at 10 µM, actives lie on both sides
Muscarinic acetylcholine receptor M4 (Homo sapiens), sequence (P08173 whole entry, looked up): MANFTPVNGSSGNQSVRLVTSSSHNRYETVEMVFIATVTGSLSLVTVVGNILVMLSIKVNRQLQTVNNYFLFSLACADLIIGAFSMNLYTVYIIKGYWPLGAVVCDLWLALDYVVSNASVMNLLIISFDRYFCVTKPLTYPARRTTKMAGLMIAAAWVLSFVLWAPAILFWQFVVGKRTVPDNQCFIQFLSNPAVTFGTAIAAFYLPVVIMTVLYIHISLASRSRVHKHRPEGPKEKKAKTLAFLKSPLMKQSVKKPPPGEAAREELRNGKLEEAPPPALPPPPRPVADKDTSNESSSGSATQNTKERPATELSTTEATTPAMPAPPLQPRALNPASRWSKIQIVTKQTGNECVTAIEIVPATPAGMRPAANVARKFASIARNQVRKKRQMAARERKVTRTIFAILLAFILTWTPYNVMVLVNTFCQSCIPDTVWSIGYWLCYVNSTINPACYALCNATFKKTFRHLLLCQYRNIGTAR
Method in brief: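 Material: HEK293 cells with M4 receptor and GIRK channels; Times: cells overnight at 37 °C, BTC-AM loading 1 h, reads 2 min total; Technique: kinetic BTC-AM fluorescence sampled at 1 Hz, 10 s pre-addition baseline; Read-out basis: slope over 15–24 s of trace normalized to starting intensity; Controls: carbachol positive, DMSO negative.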

[7] = TLR3 IRF3 reporter activation blockers – cell-based, poly I:C stimulus, luciferase, 10K MLSCN set, primary screen (AID 602277); conditions: HEK293-TLR3 RL24 IRF3 luciferase reporter, at 10 µM, stronger effect = higher value
[8] = blockers of RIG-like receptor reporter activation – cell-based, Sendai virus stimulus, luciferase, 10K MLSCN set, TLR/RLR signaling modifier project, primary screen (AID 602276;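 active means inhibition at or above 50% at 10 µM; inactive means inhibition below 50%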;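 further: firefly luciferase from ISG56 promoter only with Renilla not read in this screen; 0% = Sendai virus plus DMSO and 100% = medium plus DMSO without virus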); conditions: HEK293 RL24 IRF3 luciferase reporter, at 10 µM, stronger effect = higher value
[9] = biological target: Alpha-2C adrenergic receptor (Homo sapiens) (UniProt P18825); assay: compounds altering alpha2C-coupled GIRK flux – cell-based, HEK293 alpha2C/GIRK1/2, thallium flux, primary screen (AID 624;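 active means fluorescence slope after compound addition differing from the mean of all screened samples at 99.7% confidence, in either direction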); conditions: thallium flux BTC fluorescence, at 10 µM, actives lie on both sides
Alpha-2C adrenergic receptor (Homo sapiens), sequence (P18825 whole entry, looked up): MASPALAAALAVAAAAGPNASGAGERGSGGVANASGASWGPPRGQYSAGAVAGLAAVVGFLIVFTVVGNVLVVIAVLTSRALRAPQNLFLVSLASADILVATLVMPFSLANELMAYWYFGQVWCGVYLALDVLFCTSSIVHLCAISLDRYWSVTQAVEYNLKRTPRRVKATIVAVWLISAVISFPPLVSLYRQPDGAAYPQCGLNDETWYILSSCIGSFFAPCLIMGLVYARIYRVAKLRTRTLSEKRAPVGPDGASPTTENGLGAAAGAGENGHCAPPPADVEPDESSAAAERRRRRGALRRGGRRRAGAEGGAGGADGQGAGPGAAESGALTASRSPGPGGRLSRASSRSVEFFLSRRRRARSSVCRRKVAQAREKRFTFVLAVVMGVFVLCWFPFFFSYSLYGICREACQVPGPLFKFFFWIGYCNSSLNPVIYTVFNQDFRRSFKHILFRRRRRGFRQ

In the case of Cc1ccc(CNC(=O)c2coc(=O)c3ccccc23)o1, the cell count [1] is reported as 581, the inhibition [1] is reported as 0.6% (inactive) and the inhibition of aggregation [2] is reported as 4.6% (inactive). The nuclei count [2] was 102%, the inhibition [3] was 58.5% (inactive) and the nuclei count [3] was 55.6%. The fluorescence slope [4] was -0.445 (inactive), the NADPH fluorescence slope [5] was -0.000402 (inactive) and the fluorescence slope [6] was 0.00482 (inactive). The inhibition [7] was 98.4% (active).

For O=C(CSc1nnc(Cc2ccccc2)n1C1CCCCC1)N1CCOCC1, the cell count [1] was 367, the inhibition [1] was 7.2% (inactive) and the inhibition of aggregation [2] was 12.5% (inactive). The nuclei count [2] was 104%, the inhibition [3] was -264% (inactive) and the nuclei count [3] was 113%. The fluorescence slope [4] was -0.463 (inactive), the NADPH fluorescence slope [5] was 5e-05 (inactive) and the fluorescence slope [6] was 0.00611 (inactive). For the same molecule, the inhibition [8] was -13% (inactive) and the inhibition [7] was -20.2% (inactive).

In the case of O=C(O)c1ccc(-n2nc(C(F)(F)F)c3c2-c2ccoc2CC3)cc1, the cell count [1] is reported as 609, the inhibition [1] is reported as -5.9% (inactive) and the inhibition of aggregation [2] is reported as 5.8% (inactive). For the same molecule, the nuclei count [2] was 96.1%, the inhibition [3] was -24.4% (inactive) and the nuclei count [3] was 90.9%. For the same molecule, the fluorescence slope [4] was -0.492 (inactive), the NADPH fluorescence slope [5] was 2.6e-05 (inactive) and the fluorescence slope [6] was 0.00488 (inactive). The inhibition [8] was 3.92% (inactive) and the inhibition [7] was -5.27% (inactive).

In the case of O=C(Nc1cccnc1N1CCOCC1)c1ccco1, the cell count [1] is reported as 579, the inhibition [1] is reported as -0.3% (inactive) and the inhibition of aggregation [2] is reported as 4.6% (inactive). For the same molecule, the nuclei count [2] was 104%, the inhibition [3] was -56.6% (inactive) and the nuclei count [3] was 109%. The fluorescence slope [4] was -0.221 (inactive), the NADPH fluorescence slope [5] was -1.1e-05 (inactive) and the fluorescence slope [6] was 0.00549 (inactive). For the same molecule, the inhibition [8] was 10.9% (inactive) and the inhibition [7] was 10.7% (inactive).

For CS(=O)(=O)Nc1ccc(C(=O)NCCc2ccccc2)cc1, the cell count [1] was 342, the inhibition [1] was -2% (inactive) and the inhibition of aggregation [2] was -9.2% (inactive). For the same molecule, the nuclei count [2] was 108%, the inhibition [3] was -69% (inactive) and the nuclei count [3] was 125%. The fluorescence slope [4] was -0.535 (inactive), the NADPH fluorescence slope [5] was -1.7e-06 (inactive) and the fluorescence slope [6] was 0.00454 (inactive). For the same molecule, the inhibition [8] was -13.2% (inactive) and the inhibition [7] was -40.3% (inactive).

In the case of O=C1C2C3C=CC(C3)C2C(=O)N1CNc1ccc(O)cc1 (stereo unspecified), the cell count [1] is reported as 307, the inhibition [1] is reported as 8.9% (inactive) and the inhibition of aggregation [2] is reported as -9.8% (inactive). For the same molecule, the nuclei count [2] was 108%, the inhibition [3] was 32.1% (inactive) and the nuclei count [3] was 106%. The fluorescence slope [4] was -0.507 (inactive), the NADPH fluorescence slope [5] was 2.6e-05 (inactive) and the fluorescence slope [6] was 0.00588 (inactive). For the same molecule, the inhibition [8] was 4.46% (inactive) and the inhibition [7] was 2.67% (inactive).

With O=C(COc1ccc(Cl)cc1)Nc1nc(-c2cccs2)cs1 the cell count [1] was 718, the inhibition [1] was -6.1% (inactive) and the inhibition of aggregation [2] was -1.6% (inactive). For the same molecule, the nuclei count [2] was 110%, the inhibition [3] was -32.4% (inactive) and the nuclei count [3] was 114%. The fluorescence slope [4] was -0.567 (inactive), the NADPH fluorescence slope [5] was 2.5e-05 (inactive) and the fluorescence slope [6] was 0.00605 (inactive). For the same molecule, the inhibition [8] was 1.13% (inactive) and the inhibition [7] was 0.877% (inactive).

With CCN(CC)S(=O)(=O)c1ccc(N2CCCC2)c(C(=O)OCC(=O)/C(C#N)=C(\C)N)c1 the cell count [1] was 560, the inhibition [1] was -16% (inactive) and the inhibition of aggregation [2] was 6.5% (inactive). The nuclei count [2] was 98.3%, the inhibition [3] was 8.4% (inactive) and the nuclei count [3] was 101%. The fluorescence slope [4] was -0.428 (inactive), the NADPH fluorescence slope [5] was 6.6e-05 (inactive) and the fluorescence slope [6] was 0.00583 (inactive). The inhibition [8] was 15.9% (inactive) and the inhibition [7] was 24.1% (inactive).

In the case of Cc1cc2cc(CNC(=O)c3ccc4c(c3)OCO4)ccc2[nH]1, the cell count [1] is reported as 442, the inhibition [1] is reported as 2.9% (inactive) and the inhibition of aggregation [2] is reported as 0.1% (inactive). For the same molecule, the nuclei count [2] was 106%, the nuclei count [3] was 150% and the fluorescence slope [4] was -0.503 (inactive). The NADPH fluorescence slope [5] was -1.1e-05 (inactive), the slope [9] was 0.00502 (inactive) and the inhibition [8] was -10.5% (inactive). For the same molecule, the inhibition [7] was -25.2% (inactive).

For CCS(=O)(=O)c1nc2ccccc2n1CC(=O)N1CCCCC1, the cell count [1] was 507, the inhibition [1] was 9.7% (inactive) and the inhibition of aggregation [2] was -6.2% (inactive). For the same molecule, the nuclei count [2] was 89.2%, the inhibition [3] was -32.9% (inactive) and the nuclei count [3] was 99.3%. For the same molecule, the fluorescence slope [4] was -0.425 (inactive), the NADPH fluorescence slope [5] was -2.1e-05 (inactive) and the fluorescence slope [6] was 0.00578 (inactive). The inhibition [8] was 17.6% (inactive) and the inhibition [7] was 27% (inactive).

For Cc1[nH]c(=O)[nH]c(=O)c1S(=O)(=O)N1c2ccc(F)cc2CCC1C (stereo unspecified), the cell count [1] was 307, the inhibition [1] was -3.4% (inactive) and the inhibition of aggregation [2] was -5% (inactive). For the same molecule, the nuclei count [2] was 112%, the inhibition [3] was -175% (inactive) and the nuclei count [3] was 96.2%. For the same molecule, the fluorescence slope [4] was -0.461 (inactive), the NADPH fluorescence slope [5] was -3.2e-05 (inactive) and the fluorescence slope [6] was 0.00639 (inactive). For the same molecule, the inhibition [8] was 9.62% (inactive) and the inhibition [7] was 21.9% (inactive).

With Nc1nc(CSCc2ccccc2)nc(N2CCOCC2)n1 the cell count [1] was 685, the inhibition [1] was 0.8% (inactive) and the inhibition of aggregation [2] was -6.3% (inactive). For the same molecule, the nuclei count [2] was 95.4%, the inhibition [3] was 17.1% (inactive) and the nuclei count [3] was 104%. The fluorescence slope [4] was -0.262 (inactive), the NADPH fluorescence slope [5] was -1.3e-05 (inactive) and the fluorescence slope [6] was 0.0049 (inactive). For the same molecule, the inhibition [8] was -22.6% (inactive) and the inhibition [7] was -81.5% (inactive).

With O=C(Nc1cc(C(F)(F)F)ccc1Cl)c1cc(C2CC2)on1 the cell count [1] was 404, the inhibition [1] was -3.9% (inactive) and the inhibition of aggregation [2] was -8.1% (inactive). For the same molecule, the nuclei count [2] was 102%, the inhibition [3] was -25.8% (inactive) and the nuclei count [3] was 61.5%. For the same molecule, the fluorescence slope [4] was -0.45 (inactive), the NADPH fluorescence slope [5] was -5.4e-05 (inactive) and the fluorescence slope [6] was 0.00518 (inactive). For the same molecule, the inhibition [8] was 21.5% (inactive) and the inhibition [7] was 27.4% (inactive).
